Test results published in the EternaBench riboswitch data.

Test system: MS2 coat protein
Assay: apparent Kd, MS2 coat protein; higher = weaker binding; RNA-MaP array; FMN 200 µM where present
Summary of the method: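 Stalled E. coli RNA polymerase transcribed the designs on Illumina sequencing-chip clusters. SNAP-549-labelled MS2 coat protein was titrated from 0.7 or 1.5 nM, doubling to 3 µM, without and then with constant ligand, in 100 mM Tris-HCl pH 7.5, 80 mM KCl, 4 mM MgCl2, BSA, DTT, yeast tRNA and Tween-20. Per-cluster binding curves were fitted to green signal normalised to red-channel RNA signal and control-cluster median Fmax. The apparent Kd is the median of the filtered fits.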

[1] = designed as: OFF switch for flavin mononucleotide, no ligand
[2] = ligand present: flavin mononucleotide, designed as: OFF switch for flavin mononucleotide
[3] = designed as: ON switch for flavin mononucleotide, no ligand
[4] = ligand present: flavin mononucleotide, designed as: ON switch for flavin mononucleotide

Sequence	apparent Kd [1] [nM]	apparent Kd [2] [nM]	apparent Kd [3] [nM]	apparent Kd [4] [nM]
UGUAUGGACAGAGGAUAUACCGAUAGGAUCUACUAUCGAACAAUUCUCACAUGAGGAUCACCCAUGUAGAAGGCUGUCCAUACU	16	29.5		
CAGUACUGAGGAUAUACAUGAGGAUCACCCAUGUGUUCCAGCUGGGAAACUAGCAAAAGUAGAAGGCAGUACUG	25.5	395		
GGAUAGUGUCGUUAUCCGUAGCGAACAUGAGGAUCACCCAUGUAGGAUAUGUUACUAAACUAGUAACAGAAGGGCGUGAGUCUU	94.2	108		
UGUUGUAUUACAGGAUAUCUAUUAGUUUUAUUUAGAGAAGGGUAUUCACAUGAGGAUCACCCAUGUAUAUACGAGGAAGUUGUG			57.8	60.3
UGUGCGUAUGUGAGGAUAUGCUGGUCCUUGGAUCGGCAGAAGGCACAUGAGGAUCACCCAUGUGGUGUCGUACC	161	40.4		
AGCAGACGAGGAUAUGAUAAAGAUCACAUGAGGAUCACCCAUGUAGCGUCGAUAGACGCAUCAGAAGGCGUCUGCU	16.1	16.5		
ACAUGAGGAUCACCCAUGUAUUUGUAGGAUAUACUCUAUUGUUUAUUACUCUAGUUAAAAUGUUUGUAGAAGGACAUUACAUGA	6.81	7.38		
GUCAGCUCGUGAGGAUAUACAACACUGCUUCGGCAGUGGAUUAAGAUCACAUGAGGAUCACCCAUGUAGAAGGCACGAGCUGAU	16.2	423		
AAGUUUUUACAAGGAUAUCAAUUUUUUCUAAAUUCAACAUGAGGAUCACCCAUGUAACAAUGGAGUGAGAAGGUGUUUUGGCAA			176	205
AAUAAACUAGGAUAUACAUGAGGAUCACCCAUGUGUCGCCACGUGCUUGCUCACUCGUGUAGAAGGAGUACGGA	38.5	73.1		
ACGUUAAAAGGAUAUACAUGAGGAUCACCCAUGUUGUUCGAACCGGUAAACCCUCUAUGUAGAAGGUUUGGCGC	16	17.9		
CGUUGAUGAUUUCUUCACAUGAGGAUCACCCAUGUCGCUCGACAGGAUAUAUUUGAGUUGUUUAAGUAGAAGGGUCGCAGAUGC			112	183
AAAAAGUGAGGAUAUGGAAAAAAAAAAAAAAAAAAAAAAAACCAGAAGGCACAUGAGGAUCACCCAUGUAAAAA	39.6	39.4		
UUGGUGGUUUCCCGCGCUAAGAUAGGAGAAGGGUGACUGGACAUGAGGAUCACCCAUGUAUCGGCACAGGAUAUCCACAUUAAU			223	334
AUCAGCUCGUCAGGAUAUACGUCACUGCGUCAGCAGUGUGGUAAGAUCACAUGAGGAUCACCCAUGUAGAAGGGACGAGCUCAU	13.9	322		
CAGUCUACAGGAUAUACAUGAGGAUCACCCAUGUAAAUUCACUUUCAGUAGUCUACAUGUAGAAGGGUAGACUG	21.3	40.3		
CAGCGCUGUUGAGAGGAUAUGCGGUGAUGGACAUGAGGAUCACCCAUGUUAGCGACAGCAUUACGGCAGAAGGCUUCACAGCUGC			51.1	14.6
AAGAAAGAAACGUAGGAUAUCAAGAAUAUAACAUGAGGAUCACCCAUGUAAAUACGAAAGUAUAAUGAGAAGGAUGGAUGAUCUUC			102	83.4
AUUUUAUAAUAGAAGGAGGACUUCAUGAGGAUCACCCAUGUGUUGGUACUUAGGAUAUGUAAUAACAUGAGGAUCACCCAUGUC			55.9	49.8
UUCGUGCAGCUUUGCUGUACGCGUACAUGAGGAUCACCCAUGUAGGAUAUGGUAGGCAAAGUUUACUAGAAGGAUAUAGUGAUC	13.2	14.3		
CUGUAGAUAUCAGGAUAUCUAUUUCCUACAUGAGGAUCACCCAUGUAGAUGAUCACCCAUGUAAAGGAGAAGGGAUAUCUAUAG			342	180
UUAUUUAGGUAGGAUAUCGAUAUUAAUUAUUAUCGAGAAGGGUCUACAUGAGGAUCACCCAUGUUAGCAUGUAU	28.1	29.9		
UAUAUAUAAUAUAUUAACAUGAGGAUCACCCAUGUCGCUAGACAGGAUAUAUUUAAUAUUAUAAAGUAGAAGGGUCAUAUAAUU			50.5	64.8
UCUGCCGCCGUGAGGAUAUGCCCGCGCGCACGCGGGCAGAAGGCACAUGAGGAUCACCCAUGUCCCGCGGUUUU	17.6	38.1		
GUCACGAAUGUAGGAUAUCGAGUGGAAUACACUCGAGAAGGACAUGAGGAUCACCCAUGUCAAAUGAAAGAUAAUAAACGUGAC	14.6	18.8		
CUGUUAUAGGUCCAUUUUUUCAACAUGAGGAUCACCCAUGUGCAGGAUAUCGUGAUAAUUUUCAUCGAGAAGGGCAUAGUCACG	24.9	40.1		
UUGGAGUACGUAGGAUAUGUAGGAUUUUCCUACAUGAGGAUCACCCAUGUUAGCAUGGAAGAAGGACAGAAGGACGUGCUCCAU			1040	78.1
CCGAUUAGCACAGGAUAUGGGAAUUCGUAGUUUCCAGAAGGGUGAGCCAAUACAUGAGGAUCACCCAUGUGCGGUAGGUCGGGA			30.5	80
